Data set [1] has as its system Liver microsomes. Description: Metabolic stability in human liver microsomes in absence of NADPH. It is filed as ADME, Microsome. Background: Liver microsomes are vesicles of endoplasmic reticulum, rich in cytochrome P450 enzymes.
Data set [2] relates to Liver microsomes. Description: Metabolic stability in rat liver microsomes in absence of NADPH. The data set is classed as ADME, Microsome.
Data set [3] deals with T1, Mitogen-activated protein kinase 14 (Homo sapiens, UniProt Q16539).
For the next data set, the system named is Blood. Description: Inhibition of LPS-induced TNFalpha release in human whole blood after 24 hrs by ELISA. The data set is classed as functional, tissue-based. For orientation: An ELISA detects its analyte on a solid surface through an enzyme-linked reagent.
Data set [4] can be described thus: Metabolic stability in rat liver microsomes assessed as compound turnover at 5 uM after 30 mins in presence of NADPH. The data set is classed as ADME, Microsome. The conditions noted are these: read-out: Drug metabolism. The method in brief:
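5 µM test compound incubated with rat or human hepatic microsomes (1 mg/mL) plus NADPH for 30 min at 37 °C; result given as % turnover.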

Data set [5] is described as follows: Metabolic stability in human liver microsomes assessed as compound turnover at 5 uM after 30 mins in presence of NADPH. It is filed as ADME, Microsome. Conditions: read-out: Drug metabolism.
Data set [6] deals with Liver microsomes. Description: Metabolic stability in human liver microsomes assessed as compound turnover at 5 uM after 30 mins in absence of NADPH. The data set is classed as ADME, Microsome. Conditions: 0.5 h.
The nature of data set [7]: Apparent passive permeability from apical to basolateral side of the human Caco2 cells at 12.5 uM. It is filed as ADME, cell-based. The conditions noted are these: Caco-2. The gist of the method:
(§1)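 Passive permeability across Caco-2 monolayer measured with 12.5 µM test compound in both directions (apical-to-basal and basal-to-apical); Papp reported in 10^-6 cm/s.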
(Caco-2 monolayers are a common model of the intestinal barrier.)

The nature of data set [8]: Apparent passive permeability from basolateral to apical side of the human Caco2 cells at 12.5 uM. It is filed as ADME, cell-based. The conditions noted are these: Caco-2. The method in brief: as §1
Data set [9] relates to CHO. Description: Cytotoxicity against CHO cells at 200 uM. The data set is classed as cell-based, Cricetulus griseus. The conditions noted are these: chinese hamster.
Data set [10] relates to CHO. Description: Cytotoxicity against CHO cells. The data set is classed as cell-based. Conditions: Cricetulus griseus.
For another data set, the target named is Cytochrome P450 3A4 (Homo sapiens, UniProt P08684). Description: Inhibition of human CYP3A4. The data set is classed as ADME.
In the next data set the target is Cytochrome P450 2C9 (Homo sapiens, UniProt P11712). Description: Inhibition of human CYP2C9. The data set is classed as ADME.
The next data set concerns the target Cytochrome P450 2C19 (Homo sapiens, UniProt P33261). Description: Inhibition of human CYP2C19. It is filed as ADME.
A further data set concerns the target Cytochrome P450 2D6 (Homo sapiens, UniProt P10635). Description: Inhibition of human CYP2D6. It is filed as ADME.
A short description of data set [11]: Half life in rat at 1 mg/kg, iv. The data set is classed as ADME, organism-based. The arrangement: dose 1 mg/kg, route intravenous. Conditions: in vivo.
The nature of data set [12]: Cmax in rat at 1 mg/kg, iv. It is filed as ADME, organism-based. The arrangement: dose 1 mg/kg, route intravenous. The conditions noted are these: in vivo.
Data set [13] in a line: Clearance in rat at 1 mg/kg, iv. The data set is classed as ADME, organism-based. The arrangement: dose 1 mg/kg, route intravenous. Conditions: in vivo.
Data set [14] is described as follows: AUC (0 to infinity) in rat at 1 mg/kg, iv. It is filed as ADME, organism-based. The arrangement: time infinity, dose 1 mg/kg, route intravenous. The conditions noted are these: plasma.
The nature of data set [15]: Volume of distribution at steady state in rat at 1 mg/kg, iv. The data set is classed as ADME, organism-based. The arrangement: dose 1 mg/kg, route intravenous. Conditions: in vivo, read-out: Vdss.
Data set [16] in a line: Mean residence time in rat at 1 mg/kg, iv. It is filed as ADME, organism-based. The arrangement: dose 1 mg/kg, route intravenous. The conditions noted are these: in vivo.
Data set [17] is described as follows: Cmax in rat at 10 mg/kg, po. The data set is classed as ADME, organism-based. The arrangement: dose 10 mg/kg, route oral. The conditions noted are these: in vivo.
Data set [18] is described as follows: AUC (0 to infinity) in rat at 10 mg/kg, po. The data set is classed as ADME, organism-based. The arrangement: time infinity, dose 10 mg/kg, route oral. The conditions noted are these: plasma.
Data set [19] in a line: Oral bioavailability in rat at 10 mg/kg. Conditions: in vivo. The data set is classed as ADME, organism-based.
The subject of the next data set is Rattus norvegicus. Description: Antiinflammatory activity in rat assessed as inhibition of LPS-induced TNFalpha production plasma administered orally 1 hr prior to LPS challenge measured after 1.5 hrs by ELISA. The data set is classed as functional.
Another data set addresses hERG (Homo sapiens, UniProt Q12809). Description: Inhibition of human ERG expressed in HEK293 cells at 10 uM. The conditions noted are these: HEK293 cells that express hERG. It is filed as cell-based.
The target in data set [20] is T2, 5-hydroxytryptamine receptor 1B (Homo sapiens, UniProt P28222). Description: Inhibition of 5-HT1B.
Data set [21] concerns the target T3, RAF proto-oncogene serine/threonine-protein kinase (Homo sapiens, UniProt P04049). Description: Inhibition of cRaf.
The target of data set [22] is T4, High affinity nerve growth factor receptor (Homo sapiens, UniProt P04629). Description: Inhibition of human TrkA.
Target sequence in this assay (P04629 whole entry): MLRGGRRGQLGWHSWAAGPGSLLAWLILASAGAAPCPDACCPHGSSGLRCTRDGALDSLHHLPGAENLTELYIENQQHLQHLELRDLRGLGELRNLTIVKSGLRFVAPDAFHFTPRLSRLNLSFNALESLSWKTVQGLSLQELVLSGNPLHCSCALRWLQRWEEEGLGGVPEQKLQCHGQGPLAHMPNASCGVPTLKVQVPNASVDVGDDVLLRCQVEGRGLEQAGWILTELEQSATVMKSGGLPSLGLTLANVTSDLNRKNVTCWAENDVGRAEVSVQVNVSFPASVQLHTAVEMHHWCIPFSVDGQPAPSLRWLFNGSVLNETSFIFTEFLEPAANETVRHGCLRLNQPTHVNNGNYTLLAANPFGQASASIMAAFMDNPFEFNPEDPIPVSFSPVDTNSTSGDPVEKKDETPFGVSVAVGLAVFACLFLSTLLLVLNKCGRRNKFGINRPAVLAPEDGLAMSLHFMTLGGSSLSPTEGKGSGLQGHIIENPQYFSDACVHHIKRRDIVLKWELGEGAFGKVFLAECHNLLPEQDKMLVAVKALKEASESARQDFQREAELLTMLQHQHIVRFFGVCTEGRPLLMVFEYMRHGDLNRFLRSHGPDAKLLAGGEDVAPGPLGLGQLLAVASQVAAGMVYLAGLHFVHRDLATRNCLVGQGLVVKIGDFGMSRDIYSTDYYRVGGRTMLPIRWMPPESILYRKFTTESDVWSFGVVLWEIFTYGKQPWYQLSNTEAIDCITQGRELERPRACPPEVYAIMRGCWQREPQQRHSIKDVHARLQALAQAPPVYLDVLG
The target in a further data set is T5, Cytochrome P450 1A2 (Homo sapiens, UniProt P05177).
T5 sequence (P05177 whole entry): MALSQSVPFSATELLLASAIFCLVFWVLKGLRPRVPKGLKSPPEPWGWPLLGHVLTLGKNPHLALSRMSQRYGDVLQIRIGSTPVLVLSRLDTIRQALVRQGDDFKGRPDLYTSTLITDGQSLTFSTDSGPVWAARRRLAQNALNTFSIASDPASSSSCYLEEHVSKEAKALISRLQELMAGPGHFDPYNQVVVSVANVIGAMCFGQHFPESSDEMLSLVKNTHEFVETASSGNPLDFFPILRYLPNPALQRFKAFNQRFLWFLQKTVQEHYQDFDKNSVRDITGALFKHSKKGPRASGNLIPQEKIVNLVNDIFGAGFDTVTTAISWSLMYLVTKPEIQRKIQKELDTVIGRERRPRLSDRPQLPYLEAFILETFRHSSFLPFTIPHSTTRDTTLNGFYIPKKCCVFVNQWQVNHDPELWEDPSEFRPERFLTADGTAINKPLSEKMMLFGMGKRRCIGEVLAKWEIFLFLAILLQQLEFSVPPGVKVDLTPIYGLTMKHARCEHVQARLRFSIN
Description: Inhibition of human CYP1A2. It is filed as ADME.

The target of data set [23] is T2, 5-hydroxytryptamine receptor 1B. The conditions noted are these: 10 uM.
Data set [24] deals with T3, RAF proto-oncogene serine/threonine-protein kinase. Conditions: 10 uM.
Data set [25] concerns the target T4, High affinity nerve growth factor receptor. Conditions: 10 uM.
For data set [26], the target named is T1, Mitogen-activated protein kinase 14. Description: Inhibition of human p38alpha using biotinylated ATF2 as substrate at 60 uM preincubated for 1 hr measured after 1 hr by FRET assay.

Bounds are passed on as bounds.

T1 sequence (Q16539 whole entry): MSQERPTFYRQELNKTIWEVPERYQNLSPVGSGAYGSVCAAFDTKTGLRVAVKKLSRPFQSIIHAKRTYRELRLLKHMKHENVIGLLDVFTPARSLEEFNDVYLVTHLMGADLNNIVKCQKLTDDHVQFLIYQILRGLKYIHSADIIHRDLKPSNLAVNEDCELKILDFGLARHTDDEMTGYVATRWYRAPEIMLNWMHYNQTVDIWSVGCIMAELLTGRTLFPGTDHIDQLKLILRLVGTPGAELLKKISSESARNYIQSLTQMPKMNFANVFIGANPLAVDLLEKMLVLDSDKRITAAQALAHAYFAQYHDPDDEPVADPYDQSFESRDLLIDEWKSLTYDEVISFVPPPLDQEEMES
T3 sequence (P04049 whole entry): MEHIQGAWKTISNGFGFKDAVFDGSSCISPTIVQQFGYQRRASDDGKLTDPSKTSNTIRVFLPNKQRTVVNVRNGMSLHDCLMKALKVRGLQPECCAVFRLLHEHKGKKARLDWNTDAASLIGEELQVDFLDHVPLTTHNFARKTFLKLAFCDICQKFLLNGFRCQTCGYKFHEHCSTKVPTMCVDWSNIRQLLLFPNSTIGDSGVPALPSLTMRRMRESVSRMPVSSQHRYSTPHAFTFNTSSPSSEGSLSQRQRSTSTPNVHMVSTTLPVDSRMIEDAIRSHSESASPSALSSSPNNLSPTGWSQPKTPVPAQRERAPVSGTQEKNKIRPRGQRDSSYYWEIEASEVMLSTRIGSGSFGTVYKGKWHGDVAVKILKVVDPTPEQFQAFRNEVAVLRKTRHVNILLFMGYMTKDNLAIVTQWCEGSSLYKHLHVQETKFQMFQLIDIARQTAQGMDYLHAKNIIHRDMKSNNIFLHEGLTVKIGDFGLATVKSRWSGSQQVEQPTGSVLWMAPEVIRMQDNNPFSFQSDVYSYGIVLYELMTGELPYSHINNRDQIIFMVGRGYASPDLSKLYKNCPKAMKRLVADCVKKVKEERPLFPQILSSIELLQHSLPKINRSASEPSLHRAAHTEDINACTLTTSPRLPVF
T2 sequence (P28222 whole entry): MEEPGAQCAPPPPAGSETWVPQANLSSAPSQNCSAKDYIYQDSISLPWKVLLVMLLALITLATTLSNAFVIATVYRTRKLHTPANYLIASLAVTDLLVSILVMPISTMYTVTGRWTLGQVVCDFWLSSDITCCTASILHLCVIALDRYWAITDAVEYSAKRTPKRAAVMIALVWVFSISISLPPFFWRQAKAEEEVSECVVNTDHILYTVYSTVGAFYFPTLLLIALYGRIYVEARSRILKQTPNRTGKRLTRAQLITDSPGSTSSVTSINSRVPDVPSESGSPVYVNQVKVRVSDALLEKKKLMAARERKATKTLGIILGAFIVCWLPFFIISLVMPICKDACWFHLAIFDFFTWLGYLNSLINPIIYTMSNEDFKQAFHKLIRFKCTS
Chain of Cytochrome P450 2D6 (P10635 whole entry): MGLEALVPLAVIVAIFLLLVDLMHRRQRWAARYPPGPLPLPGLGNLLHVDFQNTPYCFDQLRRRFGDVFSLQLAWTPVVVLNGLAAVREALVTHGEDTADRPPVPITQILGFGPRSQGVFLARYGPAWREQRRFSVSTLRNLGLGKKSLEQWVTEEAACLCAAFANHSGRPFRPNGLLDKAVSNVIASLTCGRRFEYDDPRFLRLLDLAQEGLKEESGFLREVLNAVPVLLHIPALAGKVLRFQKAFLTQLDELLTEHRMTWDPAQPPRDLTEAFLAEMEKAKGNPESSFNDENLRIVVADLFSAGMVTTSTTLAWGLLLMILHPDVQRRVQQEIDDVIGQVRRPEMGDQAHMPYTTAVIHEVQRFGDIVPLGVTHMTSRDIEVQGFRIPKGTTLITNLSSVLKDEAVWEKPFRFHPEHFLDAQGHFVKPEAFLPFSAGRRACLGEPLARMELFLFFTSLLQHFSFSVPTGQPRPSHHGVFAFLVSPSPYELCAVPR
Chain of Cytochrome P450 2C19 (P33261 whole entry): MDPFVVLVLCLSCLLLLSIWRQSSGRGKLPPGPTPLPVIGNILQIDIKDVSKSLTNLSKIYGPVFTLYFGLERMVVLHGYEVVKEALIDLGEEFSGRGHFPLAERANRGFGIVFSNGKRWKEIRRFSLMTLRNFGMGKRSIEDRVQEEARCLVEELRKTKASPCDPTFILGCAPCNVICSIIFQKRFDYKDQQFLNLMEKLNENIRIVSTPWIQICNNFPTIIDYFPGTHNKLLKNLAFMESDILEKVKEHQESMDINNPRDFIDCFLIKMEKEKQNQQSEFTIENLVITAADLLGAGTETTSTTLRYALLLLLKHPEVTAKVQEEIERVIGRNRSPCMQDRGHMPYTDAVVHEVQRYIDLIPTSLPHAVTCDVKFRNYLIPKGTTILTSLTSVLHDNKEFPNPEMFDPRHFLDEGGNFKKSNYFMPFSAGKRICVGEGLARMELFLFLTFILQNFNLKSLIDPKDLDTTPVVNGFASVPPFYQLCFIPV
Chain of hERG (Q12809 whole entry): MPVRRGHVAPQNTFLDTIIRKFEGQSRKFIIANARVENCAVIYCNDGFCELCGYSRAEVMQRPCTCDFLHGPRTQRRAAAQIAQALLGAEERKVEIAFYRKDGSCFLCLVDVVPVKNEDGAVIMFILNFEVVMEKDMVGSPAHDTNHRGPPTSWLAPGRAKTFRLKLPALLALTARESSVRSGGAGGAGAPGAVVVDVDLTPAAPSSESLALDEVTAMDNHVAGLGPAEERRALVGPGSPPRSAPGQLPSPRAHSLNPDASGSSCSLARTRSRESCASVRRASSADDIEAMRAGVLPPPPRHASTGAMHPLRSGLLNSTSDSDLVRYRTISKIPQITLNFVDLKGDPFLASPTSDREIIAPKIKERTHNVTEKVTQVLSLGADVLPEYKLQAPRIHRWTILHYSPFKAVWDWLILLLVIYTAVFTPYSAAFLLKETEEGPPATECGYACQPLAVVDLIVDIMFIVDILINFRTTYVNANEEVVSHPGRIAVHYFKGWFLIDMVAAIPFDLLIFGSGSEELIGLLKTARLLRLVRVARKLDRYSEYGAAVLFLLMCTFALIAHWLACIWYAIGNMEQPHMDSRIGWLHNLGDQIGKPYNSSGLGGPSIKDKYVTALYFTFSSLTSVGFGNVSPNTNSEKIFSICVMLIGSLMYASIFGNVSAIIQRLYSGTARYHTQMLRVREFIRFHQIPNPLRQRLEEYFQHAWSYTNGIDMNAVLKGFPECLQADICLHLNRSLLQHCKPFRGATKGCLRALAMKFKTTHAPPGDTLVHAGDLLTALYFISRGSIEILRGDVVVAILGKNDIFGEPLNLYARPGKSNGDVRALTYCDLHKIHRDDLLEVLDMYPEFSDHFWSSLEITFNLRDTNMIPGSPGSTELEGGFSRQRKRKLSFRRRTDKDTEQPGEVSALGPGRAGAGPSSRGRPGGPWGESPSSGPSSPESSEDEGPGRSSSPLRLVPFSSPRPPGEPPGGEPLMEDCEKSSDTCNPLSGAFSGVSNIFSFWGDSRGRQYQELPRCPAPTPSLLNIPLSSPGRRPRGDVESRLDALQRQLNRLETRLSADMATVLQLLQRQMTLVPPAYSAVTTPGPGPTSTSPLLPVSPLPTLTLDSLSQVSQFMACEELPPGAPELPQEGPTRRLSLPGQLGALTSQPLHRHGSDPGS
Chain of Cytochrome P450 2C9 (P11712 whole entry): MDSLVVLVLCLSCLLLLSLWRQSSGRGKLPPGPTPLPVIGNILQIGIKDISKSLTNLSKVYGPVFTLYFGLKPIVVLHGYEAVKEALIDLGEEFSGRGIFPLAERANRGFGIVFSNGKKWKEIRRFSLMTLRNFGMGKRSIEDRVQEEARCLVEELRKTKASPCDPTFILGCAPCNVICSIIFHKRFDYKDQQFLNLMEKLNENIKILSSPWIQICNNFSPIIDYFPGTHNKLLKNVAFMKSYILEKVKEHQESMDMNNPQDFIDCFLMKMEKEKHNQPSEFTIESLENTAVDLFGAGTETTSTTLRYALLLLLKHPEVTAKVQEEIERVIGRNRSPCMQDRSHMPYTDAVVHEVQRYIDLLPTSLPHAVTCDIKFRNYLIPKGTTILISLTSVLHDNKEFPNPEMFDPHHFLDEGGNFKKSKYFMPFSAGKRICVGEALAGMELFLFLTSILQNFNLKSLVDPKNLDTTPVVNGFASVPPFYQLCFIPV

As a reminder, the IC50 is the concentration that inhibits the measured activity by half. On to `Cc1cnc(-c2ccc(C)c(-c3ccc4c(c3)NC(=O)C43CCOCC3)c2)[nH]1`, for which the Stability result in the data set on Liver microsomes [1] and with Liver microsomes [2] was “Stable” throughout. In [3], this compound yielded a half-maximal inhibitory concentration (IC50) of 173 nM.
In general, Papp A→B refers to how fast a substance crosses the layer from the apical side. The Papp B→A is how fast a substance crosses the layer from the basolateral side. `Cc1ccc2c(NC3CC3)noc2c1-c1ccc2c(c1)NC(=O)C21CCC(F)(F)CC1` had an IC50 in the data set with Blood of 10.7 nM. The metabolised at 0.5 h, 5 µM in data set [4] was found to be 25%; in data set [5], 32%. Besides, the Stability result with Liver microsomes [6] is “Stable”. Moreover, the Papp A→B at 12.5 µM in [7] stood at 10 ×10⁻⁶ cm/s. Moreover, in data set [8], the Papp B→A at 12.5 µM came out at 4 ×10⁻⁶ cm/s. The compound also had an Activity in the data set on CHO [9] of 56%.
As for `Cc1ccc(-c2nnc(C3CC3)[nH]2)cc1-c1ccc2c(c1)NC(=O)C21CCCC1`, the IC50 in data set [3] was 135 nM.
As to `Cc1nnc(-c2ccc(C)c(-c3ccc4c(c3)NC(=O)C43CCC(F)(F)CC3)c2)[nH]1`, the half-inhibitory concentration (IC50) was determined as 98 nM with Blood and 20000 nM in the data set on CHO [10]. The metabolised at 0.5 h, 5 µM in [4] was 5%; in data set [5], below 5%. For the same compound, the Stability entry in the data set with Liver microsomes [6] is recorded as “Stable”.
On to `Cc1ccn2c(N)nnc2c1-c1ccc2c(c1)NC(=O)C21CCCC1`, for which the values for the IC50 (in the data set with Blood; in data set [3]) were 2110 nM and 34 nM, respectively.
The half-life is the time needed for the level to fall by half in the phase considered. Lower therefore signals rapid decline. As usually defined, the Cmax is the peak of the concentration-time curve. What is called clearance is the rate of elimination divided by the concentration. A lower clearance goes with a low capacity for elimination. What is called AUC(0-inf) is the area under the concentration-time curve extrapolated to infinity. By MRT is commonly meant the average time that molecules of a dose stay in the body. The term bioavailability denotes dose-corrected exposure relative to a reference, in per cent. Low readings indicate poor availability, high ones good availability. As a reminder, the inhibition is the drop in the measured response relative to a control, in per cent. Broadly, the ED50 is the midpoint of the dose-response relation. For `Cc1nnc(-c2ccc(C)c(-c3ccc4c(c3)NC(=O)C43CCOCC3)c2)[nH]1`, the IC50 on Cytochrome P450 3A4 was above 25000 nM; at Cytochrome P450 2C9 it was above 25000 nM; against Cytochrome P450 2C19 it was above 25000 nM; on Cytochrome P450 2D6, above 25000 nM; in the data set with Blood, 93 nM; in data set [20], 10000 nM. For the same compound, the IC50 in data set [21] was 1600 nM; in data set [22], 7700 nM; against Cytochrome P450 1A2 it was above 25000 nM; in [3], 7.6 nM. The Stability result with Liver microsomes [1], in the data set on Liver microsomes [2] and in the data set with Liver microsomes [6] was “Stable” each time. For the same compound, the metabolised at 0.5 h, 5 µM in data set [4] is 23%; in data set [5] it was below 5%. Besides, in [7], the Papp A→B at 12.5 µM turned out to be 18 ×10⁻⁶ cm/s. For the same compound, the Papp B→A at 12.5 µM in data set [8] was 27 ×10⁻⁶ cm/s. Moreover, in the data set with CHO [9], the Activity was 48%. This compound gave a half-life in data set [11] of 3.1 h. The values for the Cmax in data set [12] and in [17] were 1720 ng/mL and 1100 ng/mL, respectively. The compound also registered a clearance in data set [13] of 4.2 mL/min/kg. In addition, the AUC(0-inf) in data set [14] is 4060 ng·h/mL; in [18], 11700 ng·h/mL. Further, in data set [15], the Vd stood at 1 L/kg. Also, the MRT in data set [16] was 4 h. The compound further gave a bioavailability in data set [19] of 29%. For the same compound, the inhibition entry in the data set with Rattus norvegicus was “Dose-dependent effect”; in [23], above 50%; in [24], above 50%; in [25] it was above 50%. Moreover, in the data set on Rattus norvegicus (po), the ED50 came out at 0.69 mg/kg. The inhibition at 10 µM at hERG was found to be 49%.
In the case of `Cc1ccc2c(N)n[nH]c2c1-c1ccc2c(c1)NC(=O)C21CCOCC1`, the inhibition in [26] amounted to 60%.
Turning to `Cc1ccc2c(N)noc2c1-c1ccc2c(c1)NC(=O)C2(C)C`, it took 731 nM to reach half-maximal inhibition with Blood (IC50).
Consider `Cc1ccc2c(NC3CC3)noc2c1-c1ccc2c(c1)NC(=O)C21CCOCC1`, for which the IC50 with Blood worked out at 8.4 nM; in the data set with CHO [10] it was 49000 nM; in [3], 0.16 nM. Moreover, the metabolised at 0.5 h, 5 µM in [4] came to 18%; in data set [5], 26%. Further, the Stability entry with Liver microsomes [6] is reported as “Stable”. Also, in [7], the Papp A→B at 12.5 µM was 26 ×10⁻⁶ cm/s. The Papp B→A at 12.5 µM in data set [8] came to 16 ×10⁻⁶ cm/s. In addition, in [11], the half-life was 2.9 h. Besides, the Cmax in data set [12] is 1480 ng/mL; in data set [17] it was 479 ng/mL. Besides, the clearance in data set [13] turned out to be 3.2 mL/min/kg. Besides, the results for the area under the curve AUC(0-inf) in [14] and in data set [18] were 5270 ng·h/mL and 3370 ng·h/mL, respectively. For the same compound, in data set [15], the Vd is 0.8 L/kg. Moreover, in [16], the MRT came out at 4.6 h. Further, the bioavailability in data set [19] is 6%.
As for `Cc1ccc2c(N)noc2c1-c1ccc2c(c1)NC(=O)C21CCC(F)(F)CC1`, the values for the IC50 (with Blood; in data set [3]) were 137 nM and 1.2 nM, respectively.
On to `Cc1ccc2c(NC3CC3)noc2c1-c1ccc2c(c1)NC(=O)C2(C)C`, for which inhibition with Blood was half-maximal at 50 nM (IC50).

These data come from ChEMBL document CHEMBL1909512, “Indolin-2-one p38α inhibitors III: bioisosteric amide replacement” (Bioorg Med Chem Lett, 2011).
